The source made the active and inactive calls. The calls are words filed in the database; no cut-off is given here.
How the values were obtained:
[1] = Antiproliferative activity against human SMMC7721 cells after 72 hrs by MTT assay; format: functional, cell-based; conditions: SMMC-7721, 72 h
Outline: (§1)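 Cells grown in RPMI-1640 with heat-inactivated 10% FBS, penicillin 100 units/mL and streptomycin 100 μg/mL, at 37 °C under 20% O2, 5% CO2. Compounds dissolved in DMSO at 10.0 mg/mL (stock), then diluted. Cells were plated for 24 h, exposed to a range of concentrations for 72 h, and viability was read by MTT. IC50 is 50% absorbance inhibition versus control cells; means of three experiments.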

[2] = biological target: T1, Serine/threonine-protein kinase Chk1 (Homo sapiens) (UniProt O14757); assay: Inhibition of CHK1 (unknown origin) at 1 ug/ml relative to control
T1 sequence (whole entry): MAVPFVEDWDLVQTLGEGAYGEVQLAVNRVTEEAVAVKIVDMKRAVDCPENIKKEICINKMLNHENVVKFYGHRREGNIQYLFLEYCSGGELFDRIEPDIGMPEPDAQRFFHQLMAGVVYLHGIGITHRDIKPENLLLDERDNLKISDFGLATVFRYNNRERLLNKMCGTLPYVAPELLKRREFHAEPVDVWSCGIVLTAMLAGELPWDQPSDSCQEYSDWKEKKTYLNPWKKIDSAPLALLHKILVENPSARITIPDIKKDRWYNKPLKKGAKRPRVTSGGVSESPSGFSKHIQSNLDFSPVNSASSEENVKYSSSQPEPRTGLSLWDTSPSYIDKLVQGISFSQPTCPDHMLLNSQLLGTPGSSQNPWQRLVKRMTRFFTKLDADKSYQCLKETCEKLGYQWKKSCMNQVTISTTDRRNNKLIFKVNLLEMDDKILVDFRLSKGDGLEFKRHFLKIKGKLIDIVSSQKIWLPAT
Outline: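 Fixed-concentration screen at 1 µg/mL using the luminescent ADP-Glo assay.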

[3] = Cell cycle arrest in human HCT116 cells assessed as accumulation at G2/M phase after 24 hrs by FACS analysis; format: functional, cell-based; conditions: HCT-116
[4] = biological target: Protein kinase C (PKC) (Homo sapiens) (UniProt O94806+P41743+P17252+P05129+Q05655+P05771+Q05513+Q02156+P24723+Q15139+Q04759); assay: Inhibition of PKC (unknown origin) at 1 ug/ml relative to control
Outline: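 Fixed-concentration screen at 1 µg/mL with a Z'-LYTE kinase assay kit.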

[5] = Apparent permeability across apical to basolateral side in MDCK cells by HPLC; format: ADME, cell-based, Canis lupus familiaris; conditions: dog
[6] = biological target: T2, Aurora kinase A (Homo sapiens) (UniProt O14965); assay: Inhibition of human full length Aurora A at 1 ug/ml by Z'-LYTE assay
T2 sequence (whole entry): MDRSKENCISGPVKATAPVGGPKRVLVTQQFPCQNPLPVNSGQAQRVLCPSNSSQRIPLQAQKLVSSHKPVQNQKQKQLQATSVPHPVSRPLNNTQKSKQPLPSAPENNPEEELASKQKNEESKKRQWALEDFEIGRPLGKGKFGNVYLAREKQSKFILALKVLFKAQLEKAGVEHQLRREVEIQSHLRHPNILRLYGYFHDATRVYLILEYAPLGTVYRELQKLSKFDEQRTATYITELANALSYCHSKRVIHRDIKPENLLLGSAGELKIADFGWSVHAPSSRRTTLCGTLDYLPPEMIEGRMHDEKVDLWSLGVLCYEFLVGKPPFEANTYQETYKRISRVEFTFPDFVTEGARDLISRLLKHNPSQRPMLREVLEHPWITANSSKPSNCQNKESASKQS

[7] = Cell cycle arrest in human HCT116 cells assessed as accumulation at G2/M phase at 200 nM after 24 hrs by FACS analysis; format: functional, cell-based; conditions: HCT-116
[8] = Antiproliferative activity against human HCT116 cells after 72 hrs by MTT assay; format: functional, cell-based; conditions: HCT-116, 72 h; outline: as §1
[9] = biological target: Cyclin-dependent kinase 2 (Homo sapiens) (UniProt P24941); assay: Inhibition of CDK2 (unknown origin) at 1 ug/ml relative to control
[10] = biological target: T3, Inhibitor of nuclear factor kappa-B kinase subunit beta (Homo sapiens) (UniProt O14920); assay: Inhibition of IKKbeta (unknown origin) at 1 ug/ml relative to control
T3 sequence (whole entry): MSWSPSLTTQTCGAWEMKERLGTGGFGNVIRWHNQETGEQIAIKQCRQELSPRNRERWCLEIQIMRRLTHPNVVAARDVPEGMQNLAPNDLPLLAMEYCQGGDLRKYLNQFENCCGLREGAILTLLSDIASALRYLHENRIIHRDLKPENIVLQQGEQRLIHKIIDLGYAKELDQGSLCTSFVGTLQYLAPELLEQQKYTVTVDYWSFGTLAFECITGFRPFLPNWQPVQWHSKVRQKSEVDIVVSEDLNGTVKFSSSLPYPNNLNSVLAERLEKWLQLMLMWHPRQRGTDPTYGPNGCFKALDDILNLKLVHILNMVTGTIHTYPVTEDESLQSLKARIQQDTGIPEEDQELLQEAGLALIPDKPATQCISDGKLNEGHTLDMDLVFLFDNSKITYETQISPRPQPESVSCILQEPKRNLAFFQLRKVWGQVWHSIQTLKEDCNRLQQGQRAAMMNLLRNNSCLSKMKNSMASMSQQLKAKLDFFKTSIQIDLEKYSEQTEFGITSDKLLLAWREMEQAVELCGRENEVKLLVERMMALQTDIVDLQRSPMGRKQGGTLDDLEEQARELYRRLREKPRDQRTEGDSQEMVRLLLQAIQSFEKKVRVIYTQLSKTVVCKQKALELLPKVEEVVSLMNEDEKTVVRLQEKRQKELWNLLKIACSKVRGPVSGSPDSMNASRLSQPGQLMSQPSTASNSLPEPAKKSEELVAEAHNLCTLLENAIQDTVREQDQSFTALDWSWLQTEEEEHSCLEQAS

[11] = Antiproliferative activity against human HL60 cells after 72 hrs by MTT assay; format: functional, cell-based; conditions: HL-60, 72 h; outline: as §1
Aurora kinase A = biological target: T4, Aurora kinase A (Homo sapiens, UniProt O14965); assay: Inhibition of human full length Aurora A by Z'-LYTE assay
T4 sequence (O14965 whole entry): T2 sequence (whole entry)

[12] = biological target: Glycogen synthase kinase-3 beta (Homo sapiens) (UniProt P49841); assay: Inhibition of GSK3beta (unknown origin) at 1 ug/ml relative to control
Glycogen synthase kinase-3 beta (Homo sapiens), sequence (P49841 whole entry, looked up): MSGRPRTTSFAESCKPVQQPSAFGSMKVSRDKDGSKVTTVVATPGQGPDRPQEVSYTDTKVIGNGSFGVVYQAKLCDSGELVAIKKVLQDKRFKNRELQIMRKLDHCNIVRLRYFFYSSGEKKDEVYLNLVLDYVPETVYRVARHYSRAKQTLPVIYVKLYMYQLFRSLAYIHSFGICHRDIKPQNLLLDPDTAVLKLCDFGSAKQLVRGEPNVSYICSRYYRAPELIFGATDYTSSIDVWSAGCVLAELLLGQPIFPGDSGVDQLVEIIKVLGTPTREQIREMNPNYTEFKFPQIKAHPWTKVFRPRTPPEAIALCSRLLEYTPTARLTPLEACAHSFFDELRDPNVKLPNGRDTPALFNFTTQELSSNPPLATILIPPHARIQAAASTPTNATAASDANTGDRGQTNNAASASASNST

A549 = assay: Antiproliferative activity against human A549 cells after 72 hrs by MTT assay; format: functional, cell-based; conditions: A549, 72 h
HCT-116 [13] = assay: Induction of apoptosis in human HCT116 cells at 200 nM after 24 hrs by FACS analysis relative to control; format: functional
[14] = biological target: Serine/threonine-protein kinase B-raf (Homo sapiens) (UniProt P15056); assay: Inhibition of BRAF (unknown origin) at 1 ug/ml relative to control
Serine/threonine-protein kinase B-raf (Homo sapiens), sequence (P15056 whole entry): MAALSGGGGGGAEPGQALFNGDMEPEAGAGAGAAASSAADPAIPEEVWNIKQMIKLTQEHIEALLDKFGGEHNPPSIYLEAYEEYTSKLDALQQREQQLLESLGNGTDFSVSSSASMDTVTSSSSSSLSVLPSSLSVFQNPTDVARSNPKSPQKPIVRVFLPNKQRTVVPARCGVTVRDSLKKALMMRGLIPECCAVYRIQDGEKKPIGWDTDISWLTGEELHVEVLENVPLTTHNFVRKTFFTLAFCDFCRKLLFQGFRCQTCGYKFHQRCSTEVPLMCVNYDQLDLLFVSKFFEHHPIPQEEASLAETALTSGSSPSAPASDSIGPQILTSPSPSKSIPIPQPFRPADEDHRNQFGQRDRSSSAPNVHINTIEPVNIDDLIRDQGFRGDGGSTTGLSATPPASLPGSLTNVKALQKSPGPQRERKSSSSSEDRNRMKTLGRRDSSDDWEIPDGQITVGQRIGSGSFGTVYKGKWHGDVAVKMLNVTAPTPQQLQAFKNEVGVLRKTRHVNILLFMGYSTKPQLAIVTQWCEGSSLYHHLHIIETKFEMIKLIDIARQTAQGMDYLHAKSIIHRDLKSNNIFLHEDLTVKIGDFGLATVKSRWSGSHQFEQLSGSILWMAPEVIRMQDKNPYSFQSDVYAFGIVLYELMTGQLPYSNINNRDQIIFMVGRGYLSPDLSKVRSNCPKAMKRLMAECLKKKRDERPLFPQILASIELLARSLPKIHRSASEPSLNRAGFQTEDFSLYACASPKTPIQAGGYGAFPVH

HCT-116 [15] = assay: Ratio of taxol IC50 to compound IC50 for human HCT116 cells; format: functional
[16] = biological target: Dual specificity mitogen-activated protein kinase kinase 1 (Homo sapiens) (UniProt Q02750); assay: Inhibition of MEK1 (unknown origin) at 1 ug/ml relative to control
Dual specificity mitogen-activated protein kinase kinase 1 (Homo sapiens), sequence (Q02750 whole entry): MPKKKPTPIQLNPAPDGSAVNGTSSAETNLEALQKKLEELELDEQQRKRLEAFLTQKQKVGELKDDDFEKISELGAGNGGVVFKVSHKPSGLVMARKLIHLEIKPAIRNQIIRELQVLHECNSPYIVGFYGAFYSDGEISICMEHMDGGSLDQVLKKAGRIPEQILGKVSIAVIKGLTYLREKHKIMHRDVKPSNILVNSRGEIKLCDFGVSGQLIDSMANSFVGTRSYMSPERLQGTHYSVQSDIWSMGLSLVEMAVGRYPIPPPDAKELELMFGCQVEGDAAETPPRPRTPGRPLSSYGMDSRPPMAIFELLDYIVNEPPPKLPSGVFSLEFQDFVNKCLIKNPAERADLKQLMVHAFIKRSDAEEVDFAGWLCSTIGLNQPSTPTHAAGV

KB = assay: Antiproliferative activity against human KB cells after 72 hrs by MTT assay; format: functional, cell-based; outline: as §1
[17] = biological target: Cell division cycle 7-related protein kinase (Homo sapiens) (UniProt O00311); assay: Inhibition of CDC7 (unknown origin)
Cell division cycle 7-related protein kinase (Homo sapiens), sequence (O00311 whole entry, looked up): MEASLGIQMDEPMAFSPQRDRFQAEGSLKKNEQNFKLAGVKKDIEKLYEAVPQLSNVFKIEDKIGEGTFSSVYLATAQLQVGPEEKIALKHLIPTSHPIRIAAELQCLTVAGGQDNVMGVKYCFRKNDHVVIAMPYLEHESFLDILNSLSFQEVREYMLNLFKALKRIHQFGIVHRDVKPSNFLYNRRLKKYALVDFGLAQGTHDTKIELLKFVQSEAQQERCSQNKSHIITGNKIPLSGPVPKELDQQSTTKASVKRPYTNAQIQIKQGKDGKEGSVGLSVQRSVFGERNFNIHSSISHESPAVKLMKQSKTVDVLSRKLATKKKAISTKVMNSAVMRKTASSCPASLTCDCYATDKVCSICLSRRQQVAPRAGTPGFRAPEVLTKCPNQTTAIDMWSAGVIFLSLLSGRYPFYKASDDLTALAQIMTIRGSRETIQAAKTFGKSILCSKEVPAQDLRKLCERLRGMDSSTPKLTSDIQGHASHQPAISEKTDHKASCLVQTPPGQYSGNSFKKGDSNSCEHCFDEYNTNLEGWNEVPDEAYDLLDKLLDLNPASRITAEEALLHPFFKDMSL

| SMILES | IC50 [1] [nM] | inhibition [2] [%] | Activity [3] | inhibition [4] [%] | Papp A→B [5] [×10⁻⁶ cm/s] | inhibition [6] [%] | Activity [7] | IC50 [8] [nM] | inhibition [9] [%] | inhibition [10] [%] | IC50 [11] [nM] | IC50 (Aurora kinase A) [nM] | inhibition [12] [%] | IC50 (A549) [nM] | Activity (HCT-116 [13]) [%] | inhibition [14] [%] | Ratio IC50 (HCT-116 [15]) | inhibition [16] [%] | IC50 (KB) [nM] | IC50 [17] [nM] |
| --- | --- | --- | --- | --- | --- | --- | --- | --- | --- | --- | --- | --- | --- | --- | --- | --- | --- | --- | --- | --- |
| CN(C(=O)Nc1ccccc1)c1ccc2[nH]c(-c3n[nH]c4ccccc34)cc2n1 | 280 | 20.5 | Dose-dependent effect | 0.62 | 6.07 | 75.4 | Active | 1.3 | 13.8 | 0.55 | 8.3 | 519 | 19.3 | 1430 | 25.4 | 16.4 | 3 | 6.64 | 32 |  |
| N#Cc1ccc2c(-c3cc4cc(CN5CCOCC5)ccc4[nH]3)n[nH]c2c1 |  |  |  |  |  |  |  |  |  |  |  |  |  |  |  |  |  |  |  | 11 |
